One experiment deals with HL-60. Briefly: Cytotoxicity against human HL-60 cells assessed as reduction in cell viability incubated for 48 hrs by WST-1 assay. The format is functional, cell-based. The note with it: HL-60, 48 h. An outline of the steps: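 HL-60 promyelocytic leukaemia cells, with proliferation read out by WST-1; activity expressed as IC50.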
(Formazan colour is commonly taken as a measure of viable cells.)

For the next experiment, the system named is HCT-116. Briefly: Cytotoxicity against human HCT-116 cells assessed as reduction in cell viability incubated for 48 hrs by MTT assay. The note with it: HCT-116, 48 h. The format is functional, cell-based. An outline of the steps: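 Antiproliferative test on HCT-116 colon tumour cells, read out by MTT; activity expressed as IC50.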

Molecules are shown by their SMILES.

Consider `O=C1C=CC(=O)c2c1[nH]c1ccccc21`, for which the half-inhibitory concentration (IC50) (in general, the concentration at which inhibition is half-maximal) in the experiment with HL-60 is 1000 nM; in the experiment on HCT-116, 763 nM.
As to `CC1=CC(=O)c2[nH]c3ccc(C(F)(F)F)cc3c2C1=O`, the IC50 in the experiment with HL-60 worked out at 1130 nM; with HCT-116 it was 921 nM.
Turning to `CC1=CC(=O)c2[nH]c3ccc(F)cc3c2C1=O`, the values for the IC50 in the experiment on HL-60 and in the experiment on HCT-116 were 4400 nM and 2700 nM, respectively.
On to `COc1cc2[nH]c3c(c2cc1OC)C(=O)C(C)=CC3=O`, for which the half-inhibitory concentration (IC50) in the experiment with HL-60 came to 8950 nM; in the experiment with HCT-116, 4090 nM.
In the case of `CC1=CC(=O)c2[nH]c3cc(Cl)ccc3c2C1=O`, the figures for the IC50 with HL-60 and with HCT-116 were over 10000 nM and 895 nM, respectively.
In the case of `COCn1c2c(c3ccccc31)C(=O)C=C(C)C2=O`, the IC50 with HL-60 and in the experiment with HCT-116 was over 10000 nM throughout.
For the compound `COc1cc(OC)c2c3c([nH]c2c1)C(=O)C=C(C)C3=O`, the IC50 with HL-60 is 7260 nM; in the experiment on HCT-116, over 10000 nM.
As to `COCn1c2c(c3ccccc31)C(=O)C=CC2=O`, the IC50 with HL-60 was 1380 nM; in the experiment on HCT-116 it was 1310 nM.
`CC1=CC(=O)c2[nH]c3cc([N+](=O)[O-])ccc3c2C1=O`: the IC50 worked out at 1580 nM in the experiment with HL-60 and 1370 nM in the experiment with HCT-116.
The matching figures for `COc1cc(OC)c2[nH]c3c(c2c1)C(=O)C(C)=CC3=O`: 3820 nM and 3600 nM.
Regarding `CC1=CC(=O)c2[nH]c3cc(C)ccc3c2C1=O`, the IC50 was 6930 nM with HL-60 and 1000 nM with HCT-116.
The matching figures for `COc1ccc(OC)c2c3c([nH]c12)C(=O)C=C(C)C3=O`: 2270 nM and 1840 nM.
Turning to `CC1=CC(=O)c2[nH]c3ccc([N+](=O)[O-])cc3c2C1=O`, the IC50 in the experiment with HL-60 was 1030 nM; in the experiment on HCT-116, 569 nM.
For the compound `CC1=CC(=O)c2[nH]c3cc(F)ccc3c2C1=O`, the IC50 in the experiment with HL-60 is 1470 nM; with HCT-116 it was 1000 nM.
For `COc1ccc2[nH]c3c(c2c1OC)C(=O)C(C)=CC3=O`, the IC50 in the experiment on HL-60 and with HCT-116 was over 10000 nM in each case.
Take `CC1=CC(=O)c2[nH]c3cc4ccccc4cc3c2C1=O`: the values for the IC50 in the experiment with HL-60 and in the experiment with HCT-116 were 5270 nM and over 10000 nM, respectively.
The matching figures for `CC1=CC(=O)c2[nH]c3cc(C(F)(F)F)ccc3c2C1=O`: 6020 nM and over 10000 nM.
As to `COCn1c2c(c3ccccc31)C(=O)C(C)=CC2=O`, the figures for the IC50 in the experiment with HL-60 and in the experiment on HCT-116 were 3920 nM and 6490 nM, respectively.
With `CC1=CC(=O)c2[nH]c3ccc4ccccc4c3c2C1=O`, the IC50 in the experiment on HL-60 and in the experiment on HCT-116 was over 10000 nM in each case.
On to `CC1=CC(=O)c2[nH]c3ccc(C)cc3c2C1=O`, for which the IC50 with HL-60 was over 10000 nM; with HCT-116, 2030 nM.
In the case of `COc1ccc2[nH]c3c(c2c1)C(=O)C(C)=CC3=O`, the IC50 in the experiment with HL-60 stood at 3410 nM; in the experiment with HCT-116 it was 1600 nM.
Consider `COc1ccc2c3c([nH]c2c1)C(=O)C=C(C)C3=O`, for which the IC50 in the experiment with HL-60 turned out to be 1750 nM; in the experiment with HCT-116, 992 nM.
As for `CC1=CC(=O)c2[nH]c3ccc(Cl)cc3c2C1=O`, the results for the IC50 in the experiment on HL-60 and with HCT-116 were 1280 nM and 2210 nM, respectively.
Regarding `CC1=CC(=O)c2[nH]c3ccccc3c2C1=O` [MURRAYAQUINONE A], the IC50 in the experiment on HL-60 was found to be 3020 nM; in the experiment with HCT-116, 3720 nM.
